ChEMBL document CHEMBL4184175, “Design, synthesis and biological evaluation of novel indole-xanthendione hybrids as selective estrogen receptor modulators” (Bioorg Med Chem, 2018)
Activity calls are given as the source filed them. The calls are words filed in the database; no cut-off is given here.

Key:
T47D [1] = assay: Antiproliferative activity against human T47D cells after 48 hrs by MTT assay
PBMC = assay: Cytotoxicity against human PBMC assessed as reduction in cell viability at 100 uM after 48 hrs by MTT assay; type: cell-based
Summary of the method: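 PBMCs isolated from human whole blood after RBC lysis, kept in RPMI-1640 with 10% FBS at 37 °C, 5% CO2; about 10^4 cells/well. MTT read-out as for T47D: 48 h exposure in FBS-free medium, MTT 0.5 mg/ml for 4 h, acidified DMSO, absorbance 570/620 nm, viability versus control.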

Estrogen receptor = biological target: T1, Estrogen receptor (Homo sapiens, UniProt P03372); assay: Displacement of Fluormone-tagged ES2 from human recombinant ERalpha after 2 hrs by fluorescence polarization assay
T1 sequence (P03372 whole entry): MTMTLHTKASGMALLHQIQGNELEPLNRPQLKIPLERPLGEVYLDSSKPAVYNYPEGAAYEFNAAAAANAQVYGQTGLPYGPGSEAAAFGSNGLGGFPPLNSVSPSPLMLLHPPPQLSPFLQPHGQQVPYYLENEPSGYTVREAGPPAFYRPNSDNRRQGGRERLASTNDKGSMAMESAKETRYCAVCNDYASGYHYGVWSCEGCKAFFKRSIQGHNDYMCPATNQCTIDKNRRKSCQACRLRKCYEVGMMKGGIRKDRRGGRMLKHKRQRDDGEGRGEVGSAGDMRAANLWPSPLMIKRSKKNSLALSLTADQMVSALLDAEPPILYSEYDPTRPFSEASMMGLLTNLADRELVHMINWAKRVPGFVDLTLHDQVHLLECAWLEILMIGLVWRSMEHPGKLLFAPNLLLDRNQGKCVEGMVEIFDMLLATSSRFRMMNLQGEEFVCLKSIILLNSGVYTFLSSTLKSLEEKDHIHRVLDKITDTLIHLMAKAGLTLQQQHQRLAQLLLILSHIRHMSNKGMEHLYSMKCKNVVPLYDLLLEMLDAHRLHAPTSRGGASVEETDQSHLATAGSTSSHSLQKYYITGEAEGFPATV

[2] = biological target: T2, Estrogen receptor (Homo sapiens) (UniProt P03372); assay: Displacement of Fluormone-tagged ES2 from human recombinant ERalpha up to 1000 nM after 2 hrs by fluorescence polarization assay
T2 sequence (whole entry): T1 sequence (P03372 whole entry)
Summary of the method: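 Fluorescence polarization competition: DMSO serial dilutions of compound mixed 1:1 with human recombinant ER-α/Fluormone complex, at least 2 h at room temperature protected from light; excitation 535 nm, emission 590 nm. Controls: buffer with 4% DMSO (maximum), oestradiol (minimum), free tracer. Percent inhibition fitted by nonlinear regression; IC50 = half displacement of bound ligand.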

MCF7 = assay: Antiproliferative activity against human MCF7 cells; type: functional
[3] = Drug uptake in human T47D cell cytosol at 15 uM after 24 hrs by DAPI staining based confocal laser scanning microscopic method; type: ADME, subcellular
[4] = Drug uptake in human T47D cell nucleus at 15 uM after 24 to 48 hrs by DAPI staining based confocal laser scanning microscopic method; type: ADME, subcellular
[5] = biological target: T2, Estrogen receptor (Homo sapiens); assay: Binding affinity to ERalpha in human T47D cells assessed as downregulation of ERalpha mRNA level at 15 uM after 482 hrs by RT-PCR assay relative to control; type: cell-based; settings: in the assay text read “48 hrs” for “482 hrs”
Summary of the method: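 T47D treated with 15 µM for 48 h; total RNA extracted with TRIzol, quality checked, converted to cDNA. ER-α amplified with gene-specific primers alongside GAPDH as loading control; products run on 1.2% agarose with EtBr and quantified by densitometry, normalised to GAPDH, relative to untreated cells; three independent experiments.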

T47D [6] = assay: Downregulation of ERalpha protein level in human T47D cells at 15 uM after 48 hrs by Western blot method relative to control; type: functional
Summary of the method: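 T47D cells grown in RPMI-1640 with 10% heat-inactivated FBS at 37 °C, 5% CO2, then exposed to 15 uM for 48 h. Lysis in modified RIPA (50 mM Tris-HCl pH 7.4, 1% NP-40, protease inhibitors); protein measured by Bradford. 50 ug run on 10% SDS-PAGE, then nitrocellulose. Rabbit anti-ER-alpha (HC-20) at 4 °C overnight, HRP secondary, ECL. Densitometry normalised to beta-actin versus untreated cells; three experiments.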

[7] = Drug uptake in human T47D cell plasma membrane at 15 uM after 24 hrs by DAPI staining based confocal laser scanning microscopic method; type: ADME, cell membranes

Structure (SMILES) | IC50 (T47D [1]) | Activity (PBMC) | IC50 (Estrogen receptor) | also measured
CC1(C)CC(=O)C2=C(C1)OC1=C(C(=O)CCC1)C2c1cc2ccccc2n1Cc1ccccc1 (stereo unspecified) | 23.5 µM | Non-Toxic | 0.0184 µM | 
CC1(C)CC(=O)C2=C(C1)OC1=C(C(=O)CCC1(C)C)C2c1cc2ccccc2n1Cc1ccccc1 (stereo unspecified) | 19.3 µM | Non-Toxic | 0.587 µM | 
Oc1nc(S)nc2c1C(c1cc3ccccc3n1Cc1ccccc1)c1c(O)nc(S)nc1O2 |  | Non-Toxic |  | inhibition [2]: inactive
O=C1CCC2=C1C(c1cc3ccccc3n1Cc1ccccc1)C1=C(CCC1=O)O2 | 25 µM | Non-Toxic | 0.0512 µM | 
CC1(C)CC(=O)C2C(C1)Oc1ccc3ccccc3c1C2c1ccc(O)cc1 (stereo unspecified) |  |  |  | Activity (MCF7): 6.7 µg/mL
Cc1c(-c2ccc(O)cc2)n(Cc2ccc(OCCN3CCCCCC3)cc2)c2ccc(O)cc12 [BAZEDOXIFENE] | 16.4 µM |  |  | 
CC1(C)CCC(=O)C2=C1OC1=C(C(=O)CCC1)C2c1cc2ccccc2n1Cc1ccccc1 (stereo unspecified) | 16.5 µM | Non-Toxic | 0.055 µM | Drug uptake [3]: Active; Drug uptake [4]: Not Active; Activity [5]: 54.3%; Activity (T47D [6]): 32.18%
CC1CC(=O)C2=C(C1)OC1=C(C(=O)CC(C)C1)C2c1cc2ccccc2n1Cc1ccccc1 (stereo unspecified) |  | Non-Toxic | 0.482 µM | 
CC1CC(=O)C2=C(C1)OC1=C(C(=O)CCC1(C)C)C2c1cc2ccccc2n1Cc1ccccc1 (stereo unspecified) | 20.9 µM | Non-Toxic | 0.356 µM | 
CC1CC(=O)C2=C(C1)OC1=C(C(=O)CCC1)C2c1cc2ccccc2n1Cc1ccccc1 (stereo unspecified) | 17.9 µM | Non-Toxic | 0.0166 µM | Drug uptake [7]: Active; Drug uptake [4]: Not Active; Activity [5]: 29.7%; Activity (T47D [6]): 31.06%
CC1(C)CC(=O)C2=C(C1)OC1=C(C(=O)CC(C)(C)C1)C2c1cc2ccccc2n1Cc1ccccc1 | 24.6 µM | Non-Toxic | 0.0608 µM | 
O=C1CC(c2ccccc2)CC2=C1C(c1cc3ccccc3n1Cc1ccccc1)C1=C(CC(c3ccccc3)CC1=O)O2 (stereo unspecified) |  | Non-Toxic |  | inhibition [2]: inactive
CC1(C)CCC(=O)C2=C1OC1=C(C(=O)CCC1(C)C)C2c1cc2ccccc2n1Cc1ccccc1 |  | Non-Toxic |  | inhibition [2]: inactive
O=c1[nH]c2c(c(=O)[nH]1)C(c1cc3ccccc3n1Cc1ccccc1)c1c([nH]c(=O)[nH]c1=O)O2 | 22.1 µM | Non-Toxic | 0.0611 µM | 
CC1CC(=O)C2=C(C1)OC1=C(C(=O)CC(C)(C)C1)C2c1cc2ccccc2n1Cc1ccccc1 (stereo unspecified) | 19.8 µM | Non-Toxic | 0.0266 µM | 
CC/C(=C(\c1ccccc1)c1ccc(OCCN(C)C)cc1)c1ccccc1 [TAMOXIFEN] |  |  |  | Activity (MCF7): 10 µg/mL
